For experiment [1], the target named is T1, Angiotensin-converting enzyme (Oryctolagus cuniculus, UniProt P12822).
T1 sequence (P12822 whole entry): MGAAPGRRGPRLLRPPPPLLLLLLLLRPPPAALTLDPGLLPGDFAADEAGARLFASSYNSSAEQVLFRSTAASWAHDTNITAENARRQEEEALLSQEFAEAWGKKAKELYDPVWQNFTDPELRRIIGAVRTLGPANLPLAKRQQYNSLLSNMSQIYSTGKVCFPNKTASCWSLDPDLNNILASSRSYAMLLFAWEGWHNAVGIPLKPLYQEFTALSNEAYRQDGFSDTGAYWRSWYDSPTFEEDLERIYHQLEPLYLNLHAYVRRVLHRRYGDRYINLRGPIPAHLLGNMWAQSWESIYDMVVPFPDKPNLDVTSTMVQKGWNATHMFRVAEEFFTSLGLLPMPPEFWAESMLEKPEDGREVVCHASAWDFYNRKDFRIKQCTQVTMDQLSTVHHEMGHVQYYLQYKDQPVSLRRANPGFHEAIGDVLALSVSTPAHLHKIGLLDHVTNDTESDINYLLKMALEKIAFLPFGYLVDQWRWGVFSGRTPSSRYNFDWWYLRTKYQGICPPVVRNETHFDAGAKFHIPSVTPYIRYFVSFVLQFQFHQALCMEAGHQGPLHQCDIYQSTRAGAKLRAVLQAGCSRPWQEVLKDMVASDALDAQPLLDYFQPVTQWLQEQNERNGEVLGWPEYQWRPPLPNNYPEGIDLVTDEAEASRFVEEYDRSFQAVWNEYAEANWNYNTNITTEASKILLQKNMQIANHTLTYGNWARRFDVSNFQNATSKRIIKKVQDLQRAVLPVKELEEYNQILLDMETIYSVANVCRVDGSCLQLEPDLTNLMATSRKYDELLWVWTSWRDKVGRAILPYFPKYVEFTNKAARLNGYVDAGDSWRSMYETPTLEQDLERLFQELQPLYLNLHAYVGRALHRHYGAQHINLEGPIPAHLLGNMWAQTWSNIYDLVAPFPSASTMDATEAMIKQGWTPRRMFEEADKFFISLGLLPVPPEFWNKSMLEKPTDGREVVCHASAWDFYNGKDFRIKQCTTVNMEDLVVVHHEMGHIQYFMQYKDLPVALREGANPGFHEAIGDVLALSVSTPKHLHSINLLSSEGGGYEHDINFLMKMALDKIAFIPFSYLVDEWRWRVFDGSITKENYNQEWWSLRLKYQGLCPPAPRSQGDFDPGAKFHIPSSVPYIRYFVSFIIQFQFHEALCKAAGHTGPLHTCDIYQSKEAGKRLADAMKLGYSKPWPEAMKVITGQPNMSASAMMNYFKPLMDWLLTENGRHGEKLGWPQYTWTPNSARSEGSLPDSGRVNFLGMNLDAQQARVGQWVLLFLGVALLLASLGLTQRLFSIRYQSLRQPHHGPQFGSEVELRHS
In words: (§1) Inhibition of ACE in rabbit lung assessed as decrease in dansylglycine concentration after 5 mins by HPLC analysis. An outline of the steps:
(§2)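 Rabbit lung ACE, pre-incubated 5 min at 37 °C with compound dissolved in HEPES assay buffer. Reaction started with substrate dansyltriglycine (7.86 mM) plus internal standard dansyl-L-glutamine (0.353 mM), both in the added combined solution. Incubation time was set from a calibration curve. Dansylglycine was quantified by reversed-phase HPLC with UV detection, using isocratic 10 mM NaH₂PO₄ (pH 7)/acetonitrile 88:12. Percent inhibition was taken versus control, with IC50 by nonlinear regression; means of three experiments.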

Experiment [2] addresses T2, Angiotensin-converting enzyme (Oryctolagus cuniculus) (UniProt P12822).
T2 sequence (whole entry): T1 sequence (P12822 whole entry)
The description is as §1. In short, it runs like this: as §2

Broadly, the IC50 is the concentration needed to halve the response being measured. `O=C(O)[C@H]1O[C@@H](Oc2c(-c3ccc(O)c(O)c3)oc3cc(O)cc(O)c3c2=O)[C@H](O)[C@@H](O)[C@@H]1O` [QUERCETIN GLUCURONIDE]: in experiment [1], the IC50 came to 200 µM. Same read-out and setting: for `COc1cc(C(=O)/C=C/c2ccc([N+](=O)[O-])c(O)c2)cc(OC)c1OC` the value was 552 µM. With `COc1ccc(C2CC(c3cc(OC)c(OC)c(OC)c3)=NN2C)cc1[N+](=O)[O-]` (centres undefined), the inhibition entry in experiment [2] was “Dose-dependent effect”. Turning to `COc1ccc(/C=C/C(=O)c2cc(OC)c(OC)c(OC)c2)cc1[N+](=O)[O-]`, the IC50 in experiment [1] is 516 µM. Still for that read-out and setting: for `COc1ccc(C2CC(c3cc(OC)c(OC)c(OC)c3)=NN2C)cc1N` (centres undefined) the value was 749 µM. In the case of `COc1ccc(/C=C/C(=O)c2cc(OC)c(OC)c(OC)c2)cc1N`, the inhibition result in experiment [2] is “Dose-dependent effect”. Also, in experiment [1], the IC50 came out at 219 µM. Take `O=c1cc(-c2ccc(O)c(O)c2)oc2cc(O)cc(O)c12` [LUTEOLIN]: in experiment [1], the IC50 amounted to 290 µM. On the same count and under the same terms, for `COc1cc([C-]2CC(c3ccc([N+](=O)[O-])c(O)c3)[N+](C)=N2)cc(OC)c1OC` (centres undefined) the value was 599 µM; for `COc1ccc(C2C[C-](c3cc(OC)c(OC)c(OC)c3)N=[N+]2C)cc1[N+](=O)[O-]` (centres undefined), 213 µM. For the compound `COc1cc(/C=C/C(=O)c2cc(OC)c(OC)c(OC)c2)ccc1O`, the inhibition entry in experiment [2] is “Dose-dependent effect”. In addition, the IC50 in experiment [1] came to 246 µM. With `COc1ccc(C2CC(c3cc(OC)c(OC)c(OC)c3)=NN2C)cc1F` (centres undefined), in experiment [1], the IC50 stood at 770 µM. Regarding `COc1cc(C2CC(c3cc(OC)c(OC)c(OC)c3)=NN2C)ccc1O` (centres undefined), the IC50 in experiment [1] amounted to 674 µM. Take `COc1ccc(/C=C/C(=O)c2cc(OC)c(OC)c(OC)c2)cc1O`: the inhibition result in experiment [2] is “Dose-dependent effect”. The IC50 in experiment [1] was found to be 225 µM. As for `COc1ccc(/C=C/C(=O)c2cc(OC)c(OC)c(OC)c2)cc1F`, the IC50 in experiment [1] amounted to 570 µM. On to `COc1cc(C(=O)/C=C/c2ccccc2)cc(OC)c1OC`, for which the inhibition result in experiment [2] is “Dose-dependent effect”. Also, the IC50 in experiment [1] came out at 338 µM. With `COc1cccc(C2CC(c3cc(OC)c(OC)c(OC)c3)=NN2C)c1` (centres undefined), in experiment [1], the IC50 is 889 µM.

As for `COc1cccc(/C=C/C(=O)c2cc(OC)c(OC)c(OC)c2)c1`, in experiment [1], the IC50 turned out to be 622 µM.

For `COc1ccc(/C=C/C(=O)c2cc(OC)c(OC)c(OC)c2)cc1`, the IC50 in experiment [1] was 574 µM. The same measure, in the same setting: for `O=c1cc(-c2ccc(O)c(O)c2)oc2cc(O[C@@H]3O[C@H](CO)[C@@H](O)[C@H](O)[C@H]3O)cc(O)c12` [GALUTEOLIN] the value was 280 µM.

On to `COc1cc(C2=NN(C)C(c3ccccc3)C2)cc(OC)c1OC` (centres undefined), for which the IC50 in experiment [1] amounted to 805 µM. For `COc1ccc(C2CC(c3cc(OC)c(OC)c(OC)c3)=NN2C)cc1O` (centres undefined), the half-inhibitory concentration (IC50) in experiment [1] was determined as 762 µM. Same read-out and setting: for `O=c1c(O[C@@H]2O[C@H](CO)[C@H](O)[C@H](O)[C@H]2O)c(-c2ccc(O)cc2)oc2cc(O)cc(O)c12` [TRIFOLIN] the value was 260 µM.

With `O=c1cc(-c2ccc(O)cc2)oc2cc(O)cc(O)c12` [APIGENIN], in experiment [1], the IC50 was 280 µM. Turning to `COc1ccc(C2CC(c3cc(OC)c(OC)c(OC)c3)=NN2C)cc1` (centres undefined), the inhibition result in experiment [2] is “Dose-dependent effect”. Further, the IC50 in experiment [1] is 435 µM.

These data come from ChEMBL document CHEMBL1155396, “The synthesis and angiotensin converting enzyme (ACE) inhibitory activity of chalcones and their pyrazole derivatives” (Bioorg Med Chem Lett, 2010).
